According to PMC11522000 (Nature Microbiology, 2024):
Values after ≈ are worked out from the molar mass of the structure shown.

How the values were obtained:
CpPI(4)K = biological target: T1, CpPI(4)K (Cryptosporidium parvum, UniProt Q5CVD3); assay: PI; format: biochemical, C. parvum
T1 sequence (Q5CVD3 1-1114): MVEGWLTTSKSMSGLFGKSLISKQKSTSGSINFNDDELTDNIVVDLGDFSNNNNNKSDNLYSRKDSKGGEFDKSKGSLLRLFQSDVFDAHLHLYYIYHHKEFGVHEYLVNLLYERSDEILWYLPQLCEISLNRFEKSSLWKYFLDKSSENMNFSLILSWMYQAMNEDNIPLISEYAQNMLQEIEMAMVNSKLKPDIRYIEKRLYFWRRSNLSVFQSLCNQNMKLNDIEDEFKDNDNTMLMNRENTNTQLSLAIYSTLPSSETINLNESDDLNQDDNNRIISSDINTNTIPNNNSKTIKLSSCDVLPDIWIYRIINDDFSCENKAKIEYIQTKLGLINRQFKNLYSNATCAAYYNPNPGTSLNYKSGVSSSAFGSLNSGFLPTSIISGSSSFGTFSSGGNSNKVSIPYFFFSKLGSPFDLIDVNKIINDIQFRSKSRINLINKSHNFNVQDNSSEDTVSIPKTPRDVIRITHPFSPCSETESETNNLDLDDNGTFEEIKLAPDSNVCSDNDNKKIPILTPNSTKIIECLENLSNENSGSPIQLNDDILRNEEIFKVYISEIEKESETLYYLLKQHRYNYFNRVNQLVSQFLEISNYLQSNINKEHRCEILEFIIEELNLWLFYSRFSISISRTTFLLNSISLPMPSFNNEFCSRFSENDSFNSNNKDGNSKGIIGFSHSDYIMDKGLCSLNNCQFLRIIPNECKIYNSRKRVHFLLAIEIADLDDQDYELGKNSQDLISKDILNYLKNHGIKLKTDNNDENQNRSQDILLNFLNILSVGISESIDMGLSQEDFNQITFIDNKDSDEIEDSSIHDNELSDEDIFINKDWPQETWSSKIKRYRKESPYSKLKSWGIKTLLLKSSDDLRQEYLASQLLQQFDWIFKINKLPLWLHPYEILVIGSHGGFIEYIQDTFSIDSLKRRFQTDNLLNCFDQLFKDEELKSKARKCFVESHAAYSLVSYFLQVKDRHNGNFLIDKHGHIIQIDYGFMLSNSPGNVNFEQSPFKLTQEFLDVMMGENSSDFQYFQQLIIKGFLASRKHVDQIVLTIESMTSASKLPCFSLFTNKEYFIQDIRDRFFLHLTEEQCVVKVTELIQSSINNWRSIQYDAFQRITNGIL
Outline: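 Enzyme was pre-incubated with compound for 5 min at room temperature. The reaction was started with substrate mix at twice final strength (PI, ATP, Tris-HCl pH 7.5, DTT, 0.05% Triton X-100, MnCl2) and run 50 min at room temperature. ADP was measured by ADP-Glo luminescence. IC50s came from in-plate duplicate 10-point 3-fold dilutions, with DMSO and reference-inhibitor controls. The C. parvum enzymes (wild type and mutants) were full-length proteins expressed from baculovirus in Sf21 cells.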

HsPI(4)K = HsPI(4)K (Homo sapiens, UniProt Q9UBF8); assay: PI; format: biochemical; conditions: HsPI(4)K IC50, 3 μM ATP
Cytotoxicity assay = format: cell-based, human; conditions: human, HepG2 cells (ATCC CRL-10741), HepG2 CC50, 96 h
[1] = High-throughput equilibrium solubility; format: physicochemical; conditions: thermodynamic from solid
Outline: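 Equilibrium solubility was measured by a miniaturized shake-flask method with HPLC quantification.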

P-glycoprotein (MDR1) = assay: MDCK MDR1 permeability and efflux; format: in vitro ADME; conditions: dog
[2] = Hepatocytes metabolic stability; format: in vitro ADME; conditions: mouse; for half-life: hepatocytes
Outline: (§1)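 Test compound was incubated with liver microsomes or hepatocytes of each species, and parent depletion was quantified by LC-MS/MS. From this, in vitro half-life and intrinsic clearance were derived, along with predicted metabolic clearance and hepatic extraction ratio.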

[3] = Stability in intestinal S9 fraction; format: in vitro ADME; conditions: mouse
Outline: (§2)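 Test compound added to intestinal S9 fraction of each species to start the reaction. Incubated in a shaking water bath at 37 °C, with samples taken at sequential timepoints. Samples quenched with ice-cold acetonitrile and analysed by LC-MS/MS. Half-life calculated from the rate of parent compound depletion.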

[4] = Stability in intestinal S9 fraction; format: in vitro ADME; conditions: human
Outline: as §2

Plasma stability [5] = format: in vitro ADME; conditions: mouse
Outline: (§3)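 Test compound was added to plasma and incubated at 37 °C in a shaking water bath, with samples taken at sequential timepoints. Samples were quenched with ice-cold acetonitrile and analysed by LC-MS/MS, and half-life was calculated from the depletion rate.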

Plasma stability [6] = format: in vitro ADME; conditions: human
Outline: as §3

C. parvum = assay: Mouse efficacy study; format: in vivo, C57BL/6 IFN-γ-knockout mice; conditions: oral 10 mg kg^−1, 5 days; nitazoxanide 100 mg kg^−1
[7] = Hepatocytes metabolic stability; format: in vitro ADME; conditions: human
Outline: as §1

[8] = In vivo pharmacokinetic analysis; design: species or system mouse; conditions: male, C57BL/6, mouse, plasma
Outline: (§4)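 Animals were male C57BL/6 mice (8–10 weeks), Wistar rats (8–10 weeks) and beagle dogs (12–14 weeks). Each received oral and i.v. doses, with plasma sampling for PK parameters.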

[9] = In vivo pharmacokinetic analysis; conditions: male, Beagle, dog, plasma
Outline: as §4

[10] = 2 weeks GLP rat toxicology study with toxicokinetics; format: in vivo; conditions: both, Wistar, plasma, po, 1000 mg/kg/day, EDI048 1000 mg/kg/day; for AUC(0-t): AUC0-8, rat
Outline: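 Male and female Wistar rats were about 7–8 weeks old at receipt and 9–10 weeks old at the start of dosing. They were dosed for 2 weeks at 50, 250 and 1000 mg/kg/day, with toxicokinetic plasma sampling.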

[11] = 2 weeks GLP dog toxicology study with toxicokinetics; format: in vivo; conditions: both, beagle, dog, plasma, po, 1000 mg/kg/day, EDI048 1000 mg/kg/day; for AUC(0-t): AUC0-8, dog

Sequence of HsPI(4)K (Q9UBF8 523-816 limits assumed): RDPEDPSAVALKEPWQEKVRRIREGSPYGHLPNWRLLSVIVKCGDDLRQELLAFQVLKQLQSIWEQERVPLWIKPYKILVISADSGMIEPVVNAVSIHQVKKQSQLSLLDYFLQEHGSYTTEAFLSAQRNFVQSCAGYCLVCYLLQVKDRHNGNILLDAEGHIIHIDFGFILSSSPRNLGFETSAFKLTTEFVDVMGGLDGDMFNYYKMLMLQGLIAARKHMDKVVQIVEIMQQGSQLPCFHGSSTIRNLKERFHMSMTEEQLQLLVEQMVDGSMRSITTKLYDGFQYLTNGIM

CCOC(=O)CN(C(=O)c1ccn2ncc(-c3ccc(C(=O)NC)cc3)c2c1)c1ccc(Cl)cc1 [Compound 1, ethyl N-(4-chlorophenyl)-N-(3-(4-(methylcarbamoyl)phenyl)pyrazolo[1,5-a]pyridine-5-carbonyl)glycinate]
IC50 (CpPI(4)K; CpPI(4)K IC50, 3 μM ATP): 7 ± 2 nM
IC50 (CpPI(4)K; CpPI(4)K IC50, running text): 2 to 7 nM
IC50 (HsPI(4)K): 1140 ± 296 nM
CC50 at 96 h (Cytotoxicity assay): 14700 nM
solubility ([1]; FaSSIF): 86 µM (≈ 42.2 µg/mL)
solubility ([1]; pH 6.8, aqueous buffer): 31 µM (≈ 15.2 µg/mL)
Papp A→B (P-glycoprotein (MDR1); MDCK-MDR1): 7.89 ×10⁻⁶ cm/s
Papp B→A (P-glycoprotein (MDR1); MDCK-MDR1): 7.4 ×10⁻⁶ cm/s
efflux ratio (P-glycoprotein (MDR1); MDCK-MDR1): 0.94
Hepatocytes ER [2]: 74%
half-life [2]: 0.223 h
half-life [3]: 2 h
half-life [4]: 2 h
half-life (Plasma stability [5]): 0.227 h
half-life (Plasma stability [6]): > 2 h
efficacy in the mouse model (C. parvum): highly efficacious

CNC(=O)c1ccc(-c2cnn3ccc(C(=O)N(CC(=O)O)c4ccc(Cl)cc4)cc23)cc1 [Compound 2, N-(4-chlorophenyl)-N-(3-(4-(methylcarbamoyl)phenyl)pyrazolo[1,5-a]pyridine-5-carbonyl)glycine]
IC50 (CpPI(4)K; CpPI(4)K IC50, 3 μM ATP): 2 nM
IC50 (CpPI(4)K; CpPI(4)K IC50, running text): 2 to 7 nM
IC50 (HsPI(4)K): 135 ± 33 nM
CC50 at 96 h (Cytotoxicity assay): > 100000 nM
solubility ([1]; FaSSIF): 1000 µM (≈ 463 µg/mL)
solubility ([1]; pH 6.8, aqueous buffer): 708 µM (≈ 328 µg/mL)
Papp A→B (P-glycoprotein (MDR1); MDCK-MDR1): 0.89 ×10⁻⁶ cm/s
Papp B→A (P-glycoprotein (MDR1); MDCK-MDR1): 1.65 ×10⁻⁶ cm/s
efflux ratio (P-glycoprotein (MDR1); MDCK-MDR1): 1.85
Hepatocytes ER [2]: 52%
half-life [2]: 0.597 h
half-life [3]: > 4 h
half-life (Plasma stability [5]): > 2 h
half-life (Plasma stability [6]): > 2 h
efficacy in the mouse model (C. parvum): not efficacious in vivo

COC(=O)c1cc(Cl)ccc1N(C)C(=O)c1ccn2ncc(-c3ccc(C(N)=O)cc3)c2c1 [Compound 5, methyl 2-(3-(4-carbamoylphenyl)-N-methylpyrazolo[1,5-a]pyridine-5-carboxamido)-5-chlorobenzoate]
IC50 (CpPI(4)K; CpPI(4)K IC50, 3 μM ATP): 5 ± 2 nM
IC50 (HsPI(4)K): 203 ± 47 nM
CC50 at 96 h (Cytotoxicity assay): > 100000 nM
solubility ([1]; FaSSIF): 147 µM (≈ 68 µg/mL)
solubility ([1]; pH 6.8, aqueous buffer): 110 µM (≈ 50.9 µg/mL)
Papp A→B (P-glycoprotein (MDR1); MDCK-MDR1): 2.55 ×10⁻⁶ cm/s
Papp B→A (P-glycoprotein (MDR1); MDCK-MDR1): 15.7 ×10⁻⁶ cm/s
efflux ratio (P-glycoprotein (MDR1); MDCK-MDR1): 6.15
Hepatocytes ER [2]: 91%
half-life [2]: 0.0667 h
half-life [3]: 1 h
half-life [4]: 1.77 h
half-life (Plasma stability [5]): > 2 h
half-life (Plasma stability [6]): > 2 h

CNC(=O)c1ccc(-c2cnn3ccc(C(=O)N(C)c4ccc(Cl)c(C(=O)O)c4)cc23)cc1 [Compound 6, 2-chloro-5-(N-methyl-3-(4-(methylcarbamoyl)phenyl)pyrazolo[1,5-a]pyridine-5-carboxamido)benzoic acid]
IC50 (CpPI(4)K; CpPI(4)K IC50, 3 μM ATP): 31 ± 24 nM
IC50 (HsPI(4)K): 484 ± 119 nM
CC50 at 96 h (Cytotoxicity assay): > 100000 nM
solubility ([1]; pH 6.8, aqueous buffer, Solubility pH 6.8, pH 6.8): > 1000 µM
Papp A→B (P-glycoprotein (MDR1); MDCK-MDR1): 0.56 ×10⁻⁶ cm/s
efflux ratio (P-glycoprotein (MDR1); MDCK-MDR1): 1.86
Papp B→A (P-glycoprotein (MDR1); MDCK-MDR1, Permeability B–A, MDCK MDR1, basolateral to apical): 1.04 ×10⁻⁶ cm/s
Hepatocytes ER [2]: 18%
half-life [2]: > 2.92 h
Hepatocytes ER [7]: 33%
half-life ([7]; hepatocytes): > 2.92 h
half-life [3]: > 4 h
AUC ([8]; iv, 1 mg/kg): 1.19 µM·h
AUC ([8]; po, 10 mg/kg): 0.092 µM·h
Cmax ([8]; po, 10 mg/kg): 33.4 nM
AUC ([9]; iv, 0.1 mg/kg): 0.0319 µM·h
AUC ([9]; po, 0.3 mg/kg): 0.0047 µM·h
Cmax ([9]; po, 0.3 mg/kg): 2 nM
AUC(0-t) ([10]; day 1): 886 ng·h/mL
AUC(0-t) ([10]; day 14): 1430 ng·h/mL
Cmax ([10]; day 14): 242 ng/mL
Tmax ([10]; day 1): 1 h
Tmax ([10]; day 14): 3 h
AUC(0-t) ([11]; day 1): 205 ng·h/mL
AUC(0-t) ([11]; day 14): 301 ng·h/mL
Cmax ([11]; day 14): 72.8 ng/mL
Tmax ([11]; day 1): 1.2 h
Tmax ([11]; day 14): 1.15 h

COC(=O)c1cc(N(C)C(=O)c2ccn3ncc(-c4ccc(C(=O)O)cc4)c3c2)ccc1Cl [Compound 7, 4-(5-((4-chloro-3-(methoxycarbonyl)phenyl)(methyl)carbamoyl)pyrazolo[1,5-a]pyridin-3-yl)benzoic acid]
IC50 (CpPI(4)K; CpPI(4)K IC50, 3 μM ATP): 76 nM
IC50 (HsPI(4)K): 11300 nM
CC50 at 96 h (Cytotoxicity assay): > 100000 nM
AUC(0-t) ([10]; day 14): 0.221 ng·h/mL
Cmax ([10]; day 14): 0.046 ng/mL
Tmax ([10]; day 1): 3 h
Tmax ([10]; day 14): 1 h
AUC(0-t) ([11]; day 1): 642 ng·h/mL
AUC(0-t) ([11]; day 14): 1180 ng·h/mL
Cmax ([11]; day 14): 224 ng/mL
Tmax ([11]; day 1): 1.6 h
Tmax ([11]; day 14): 2.2 h
